Columns and labels:
[1] = Cmax in wild-type FVB mouse at 20 mg/kg, ip; assay type: ADME, organism-based; set-up: dose 20 mg/kg, route intraperitoneal; settings: in vivo
Summary of the method: (§1)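 Male FVB or Bcrp1(−/−) mice (6–10 weeks), nonsoy chow ≥1 week, fasted 12 h. Single i.p. 20 mg/kg from 2 mg/ml solution in 100 mM sodium bicarbonate–PEG 300 (7:3), pH 10; n = 5. Serial tail blood at 10 time points under isoflurane; whole-blood genistein and conjugates by UPLC-MS/MS; noncompartmental analysis.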

[2] = Biliary excretion in BCRP-/- mouse measured after 2.5 hrs post intestinal perfusion by UPLC-MS/MS analysis; assay type: ADME; settings: bile, read-out: Drug excretion
Summary of the method: (§2)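 Gallbladder bile taken after 2.5 h of simultaneous small intestine/colon perfusion with 10 μM genistein (HBSS pH 7.4, 0.191 ml/min) in FVB or Bcrp1(−/−) mice (n = 4). Bile diluted 20-fold in HBSS, daidzein internal standard in acetonitrile added, dried and reconstituted. Genistein and conjugates quantified by UPLC-MS/MS.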

[3] = Drug metabolism in BCRP-/- mouse small intestine S9 fraction assessed as compound glucuronidation rate at 10 uM by UPLC-MS/MS analysis; assay type: ADME, tissue-based; settings: s9, 10 µM
Summary of the method: (§3)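 S9 from liver, small intestine or colon of FVB or Bcrp1(−/−) mice, 1 mg/ml protein, with 10 μM genistein in 50 mM potassium phosphate pH 7.4, 0.88 mM MgCl2, 4.4 mM saccharolactone, 0.022 mg/ml alamethicin. Glucuronidation started with 3.5 mM UDPGA; sulfation used 0.1 mM PAPS instead. 37°C, 60 min; n = 4.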

[4] = Drug recovery in human Caco2 cells at 2 to 10 uM after 4 hrs by UPLC-MS/MS analysis; assay type: ADME, cell-based; settings: Caco-2, read-out: Drug recovery
Summary of the method: (§4)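 Caco-2 TC7 monolayers on 3 μm polycarbonate inserts, used 19–22 days post-seeding (TEER ≥460 Ω/cm2). Genistein 2 or 10 μM in HBSS pH 7.4 applied apically, ±5 μM Ko143 apically; sampling both sides at 0–4 h hourly with replacement, triplicate. Genistein and four conjugates plus intracellular amounts at 4 h by UPLC-MS/MS; mass balance versus dose added.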

BCRP = assay: Drug recovery in human Caco2 cells at 2 to 10 uM after 4 hrs by UPLC-MS/MS analysis in presence of BCRP inhibitor Ko143; assay type: ADME, cell-based; settings: Caco-2, with Ko143 (BCRP inhibitor, concentration not stated), read-out: Drug recovery; summary of the method: as §4
[5] = Drug metabolism in BCRP-/- mouse colon S9 fraction assessed as compound glucuronidation rate at 10 uM by UPLC-MS/MS analysis; assay type: ADME, tissue-based; settings: s9, 10 µM; summary of the method: as §3
[6] = Cmax in BCRP-/- mouse at 8 mg/kg, po; assay type: ADME, organism-based; set-up: dose 8 mg/kg, route oral; settings: in vivo
[7] = Drug metabolism in BCRP-/- mouse hepatic S9 fraction assessed as compound glucuronidation rate at 10 uM by UPLC-MS/MS analysis; assay type: ADME, Liver; settings: s9, 10 µM; summary of the method: as §3
[8] = Cmax in BCRP-/- mouse at 2 mg/kg, po; assay type: ADME, organism-based; set-up: dose 2 mg/kg, route oral; settings: in vivo
Summary of the method: (§5)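 Male wild-type FVB or Bcrp1(−/−) mice (6–10 weeks) on nonsoy chow ≥1 week, fasted 12 h with water, refed at 4 h. Oral gavage of 2 or 20 mg/kg as 4 mg/ml suspension in oral suspending vehicle; n = 5. Tail-snip blood at 10 time points under isoflurane, whole blood by UPLC-MS/MS (MRM); noncompartmental analysis.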

Mus musculus [9] = species on record: Mus musculus; assay: Drug uptake in BCRP-/- mouse colon at 10 uM by UPLC-MS/MS analysis; assay type: ADME, organism-based; settings: in vivo
Summary of the method: (§6)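 In situ perfusion in FVB or Bcrp1(−/−) mice (n = 4): small intestine and colon (8–12 cm each) perfused together with 10 μM genistein in HBSS pH 7.4, 0.191 ml/min, 37°C. After 30-min washout, perfusate sampled at 60, 90, 120, 150 min; runs discarded if water flux >10% per 10 cm. Percent absorbed by UPLC-MS/MS.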

[10] = Drug metabolism in wild-type FVB mouse hepatic S9 fraction assessed as compound glucuronidation rate at 10 uM by UPLC-MS/MS analysis; assay type: ADME, Liver; settings: s9, 10 µM; summary of the method: as §3
[11] = Drug metabolism in wild-type FVB mouse small intestine S9 fraction assessed as compound glucuronidation rate at 10 uM by UPLC-MS/MS analysis; assay type: ADME, tissue-based; settings: s9, 10 µM; summary of the method: as §3
[12] = Half life in BCRP-/- mouse at 2 mg/kg, po; assay type: ADME, organism-based; set-up: dose 2 mg/kg, route oral; settings: in vivo; summary of the method: as §5
[13] = Drug metabolism in wild-type FVB mouse small intestine S9 fraction assessed as compound sulfation rate at 10 uM by UPLC-MS/MS analysis; assay type: ADME, tissue-based; settings: s9, 10 µM; summary of the method: as §3
[14] = AUC (0 to 3 hrs) in wild-type FVB mouse at 50 mg/kg, po; assay type: ADME, organism-based; set-up: time < 3 hr, dose 50 mg/kg, route oral; settings: plasma
Blood = assay: Drug metabolism in Wistar rat blood at 3.8 uM after 4 hrs by UPLC-MS/MS analysis; assay type: ADME, tissue-based
Summary of the method: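 Glucuronide mix (G-7-G plus G-4′-G, 3 μM) with 3.8 μM genistein incubated in fresh Wistar rat blood, 37°C shaking bath up to 4 h; sulfate runs used 0.8 μM sulfates plus 2.2 μM aglycone. Samples at 0, 60, 120, 240 min quenched with acetonitrile/daidzein, analysed by UPLC-MS/MS; 50 mM phosphate buffer pH 7.4 as negative control; n = 3.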

[15] = AUC ( 0 to t) in wild-type FVB mouse at 20 mg/kg, po; assay type: ADME, organism-based; set-up: dose 20 mg/kg, route oral; settings: plasma; summary of the method: as §5
[16] = Cmax in BCRP-/- mouse at 50 mg/kg, po; assay type: ADME, organism-based; set-up: dose 50 mg/kg, route oral; settings: in vivo
[17] = Elimination rate constant in BCRP-/- mouse at 2 mg/kg, po; assay type: ADME, organism-based; set-up: dose 2 mg/kg, route oral; settings: in vivo; summary of the method: as §5
[18] = Drug transport in human Caco2 cells assessed as basolateral excretion of compound at 2 uM after 4 hrs by UPLC-MS/MS analysis in presence of BCRP inhibitor Ko143; assay type: ADME, cell-based; settings: caco-2, 4 h; summary of the method: as §4
[19] = AUC ( 0 to t) in wild-type FVB mouse at 20 mg/kg, ip; assay type: ADME, organism-based; set-up: dose 20 mg/kg, route intraperitoneal; settings: plasma; summary of the method: as §1
[20] = Cmax in BCRP-/- mouse at 20 mg/kg, po; assay type: ADME, organism-based; set-up: dose 20 mg/kg, route oral; settings: in vivo; summary of the method: as §5
[21] = AUC (0 to 3 hrs) in BCRP-/- mouse at 50 mg/kg, po; assay type: ADME, organism-based; set-up: time < 3 hr, dose 50 mg/kg, route oral; settings: plasma
[22] = Drug metabolism in BCRP-/- mouse small intestine S9 fraction assessed as compound sulfation rate at 10 uM by UPLC-MS/MS analysis; assay type: ADME, tissue-based; settings: s9, 10 µM; summary of the method: as §3
[23] = Drug metabolism in wild-type FVB mouse colon S9 fraction assessed as compound glucuronidation rate at 10 uM by UPLC-MS/MS analysis; assay type: ADME, tissue-based; settings: s9, 10 µM; summary of the method: as §3
[24] = AUC ( 0 to t) in wild-type FVB mouse at 2 mg/kg, po; assay type: ADME, organism-based, Plasma; set-up: dose 2 mg/kg, route oral; summary of the method: as §5
Mus musculus [25] = assay: Half life in BCRP-/- mouse at 20 mg/kg, ip; assay type: ADME, organism-based; set-up: dose 20 mg/kg, route intraperitoneal; settings: in vivo; summary of the method: as §1
Colon = assay: Drug uptake in wild-type FVB mouse colon at 10 uM by UPLC-MS/MS analysis; assay type: ADME, tissue-based; settings: in vivo; summary of the method: as §6
[26] = Cmax in wild-type FVB mouse at 20 mg/kg, po; assay type: ADME, organism-based; set-up: dose 20 mg/kg, route oral; settings: in vivo; summary of the method: as §5
[27] = Half life in wild-type FVB mouse at 20 mg/kg, ip; assay type: ADME, organism-based; set-up: dose 20 mg/kg, route intraperitoneal; settings: in vivo; summary of the method: as §1
[28] = AUC ( 0 to t) in BCRP-/- mouse at 20 mg/kg, ip; assay type: ADME, organism-based; set-up: dose 20 mg/kg, route intraperitoneal; settings: plasma
[29] = Drug metabolism in BCRP-/- mouse colon S9 fraction assessed as compound sulfation rate at 10 uM by UPLC-MS/MS analysis; assay type: ADME, tissue-based; settings: s9, 10 µM; summary of the method: as §3
Mus musculus [30] = assay: Elimination rate constant in BCRP-/- mouse at 20 mg/kg, ip; assay type: ADME, organism-based; set-up: dose 20 mg/kg, route intraperitoneal; settings: in vivo; summary of the method: as §1
[31] = Biliary excretion in wild-type FVB mouse measured after 2.5 hrs post intestinal perfusion by UPLC-MS/MS analysis; assay type: ADME; settings: bile, read-out: Drug excretion; summary of the method: as §2
[32] = AUC ( 0 to t) in BCRP-/- mouse at 2 mg/kg, po; assay type: ADME, organism-based; set-up: dose 2 mg/kg, route oral; settings: plasma; summary of the method: as §5
[33] = Cmax in BCRP-/- mouse at 20 mg/kg, ip; assay type: ADME, organism-based; set-up: dose 20 mg/kg, route intraperitoneal; settings: in vivo; summary of the method: as §1
[34] = Drug metabolism in wild-type FVB mouse hepatic S9 fraction assessed as compound sulfation rate at 10 uM by UPLC-MS/MS analysis; assay type: ADME, Liver; settings: s9, 10 µM; summary of the method: as §3
[35] = Elimination rate constant in wild-type FVB mouse at 20 mg/kg, ip; assay type: ADME, organism-based; set-up: dose 20 mg/kg, route intraperitoneal; settings: in vivo; summary of the method: as §1
[36] = Drug metabolism in BCRP-/- mouse hepatic S9 fraction assessed as compound sulfation rate at 10 uM by UPLC-MS/MS analysis; assay type: ADME, Liver; settings: s9, 10 µM; summary of the method: as §3
Mus musculus [37] = species on record: Mus musculus; assay: Drug uptake in BCRP-/- mouse small intestine at 10 uM by UPLC-MS/MS analysis; assay type: ADME, organism-based; settings: in vivo; summary of the method: as §6
[38] = Cmax in wild-type FVB mouse at 2 mg/kg, po; assay type: ADME, organism-based; set-up: dose 2 mg/kg, route oral; settings: in vivo; summary of the method: as §5
[39] = AUC ( 0 to t) in BCRP-/- mouse at 20 mg/kg, po; assay type: ADME, organism-based; set-up: dose 20 mg/kg, route oral; settings: plasma; summary of the method: as §5
Intestine = assay: Drug uptake in wild-type FVB mouse small intestine at 10 uM by UPLC-MS/MS analysis; assay type: ADME, tissue-based; settings: in vivo; summary of the method: as §6
[40] = Drug metabolism in wild-type FVB mouse colon S9 fraction assessed as compound sulfation rate at 10 uM by UPLC-MS/MS analysis; assay type: ADME, tissue-based; settings: s9, 10 µM; summary of the method: as §3

For `O=c1c(-c2ccc(O)cc2)coc2cc(O)cc(O)c12` [GENISTEIN], the Cmax [1] was 2680 nM, the concentration at 2.5 h [2] was 9100 nM and the Drug metabolism [3] was “metabolite_not_detected”. For the same compound, the recovery at 4 h, up to 10 µM [4] was 92.3%, the recovery at 4 h, up to 10 µM (BCRP) was 87.8% and the Drug metabolism [5] was 117 pmol/min/mg. For the same compound, the Cmax [6] was 1100 nM, the Drug metabolism [7] was 2737 pmol/min/mg and the Cmax [8] was 230 nM. The Drug uptake (Mus musculus [9]) was 52%, the Drug metabolism [10] was 1299 pmol/min/mg and the Drug metabolism [11] was “metabolite_not_detected”. The half-life [12] was 3.8 h, the Drug metabolism [13] was “metabolite_not_detected” and the AUC(0-t) at 3 h [14] was 0.9 µM·h. The Stability (Blood) was “Stable”, the AUC(0-t) [15] was 6.05 µM·h and the Cmax [16] was 200 nM. For the same compound, the k el [17] was 7.5e-05 s⁻¹, the Drug transport [18] was “Not Active” and the AUC(0-t) [19] was 10 µM·h. For the same compound, the Cmax [20] was 3350 nM, the AUC(0-t) at 3 h [21] was 5 µM·h and the Drug metabolism [22] was “metabolite_not_detected”. It also gave a Drug metabolism [23] of 78 pmol/min/mg, an AUC(0-t) [24] of 0.36 µM·h and a t1/2 (Mus musculus [25]) of 2.8 h. It also gave a Drug uptake (Colon) of 46%, a Cmax [26] of 650 nM and a half-life [27] of 4.8 h. The AUC(0-t) [28] was 11.5 µM·h, the Drug metabolism [29] was 15.2 pmol/min/mg and the Kel (Mus musculus [30]) was 0.52 h⁻¹. The concentration at 2.5 h [31] was 9900 nM, the AUC(0-t) [32] was 0.71 µM·h and the Cmax [33] was 4420 nM. For the same compound, the Drug metabolism [34] was 13.3 pmol/min/mg, the k el [35] was 6.39e-05 s⁻¹ and the Drug metabolism [36] was 7.9 pmol/min/mg. For the same compound, the Drug uptake (Mus musculus [37]) was 74%, the Cmax [38] was 100 nM and the AUC(0-t) [39] was 16.4 µM·h. For the same compound, the Drug uptake (Intestine) was 87% and the Drug metabolism [40] was 26.5 pmol/min/mg.

Reference: ChEMBL document CHEMBL3526009, “Breast cancer resistance protein (ABCG2) determines distribution of genistein phase II metabolites: reevaluation of the roles of ABCG2 in the disposition of genistein” (Drug Metab Dispos, 2012)
